Measurements taken from ChEMBL document CHEMBL1139657, “Isothiazoloquinolones containing functionalized aromatic hydrocarbons at the 7-position: synthesis and in vitro activity of a series of potent antibacterial agents with diminished cytotoxicity in human cells” (Bioorg Med Chem Lett, 2006).
≈ marks a conversion by molar mass, not a printed value.

Key:
Staphylococcus aureus [1] = assay: Antimicrobial activity against methicillin-resistant Staphylococcus aureus 700699; assay type: functional
Outline: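 MIC taken as the lowest compound concentration preventing visible bacterial growth after incubation at 37 °C for 18–24 h.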

Escherichia coli = assay: Antimicrobial activity against Escherichia coli ATCC 25922; assay type: functional
Outline: (§1)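 MIC taken as lowest concentration giving no visible bacterial growth after incubation at 37 °C for 18–24 h.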

HEp-2 = assay: Cytotoxicity against human Hep2 laryngeal carcinoma cell line; assay type: functional
Staphylococcus aureus [2] = assay: Antimicrobial activity against Staphylococcus aureus ATCC 29213; assay type: functional; outline: as §1
DNA gyrase = DNA gyrase (Escherichia coli, UniProt P0AES4+P0AES6); assay: Inhibitory activity against wild type Escherichia coli gyrase; assay type: protein-complex assay
[3] = molecular target: DNA topoisomerase 4 subunit A (Staphylococcus aureus, UniProt P0C1U9); assay: Inhibitory activity against wild type Staphylococcus aureus topoisomerase 4
DNA topoisomerase 4 subunit A, sequence (P0C1U9 whole entry): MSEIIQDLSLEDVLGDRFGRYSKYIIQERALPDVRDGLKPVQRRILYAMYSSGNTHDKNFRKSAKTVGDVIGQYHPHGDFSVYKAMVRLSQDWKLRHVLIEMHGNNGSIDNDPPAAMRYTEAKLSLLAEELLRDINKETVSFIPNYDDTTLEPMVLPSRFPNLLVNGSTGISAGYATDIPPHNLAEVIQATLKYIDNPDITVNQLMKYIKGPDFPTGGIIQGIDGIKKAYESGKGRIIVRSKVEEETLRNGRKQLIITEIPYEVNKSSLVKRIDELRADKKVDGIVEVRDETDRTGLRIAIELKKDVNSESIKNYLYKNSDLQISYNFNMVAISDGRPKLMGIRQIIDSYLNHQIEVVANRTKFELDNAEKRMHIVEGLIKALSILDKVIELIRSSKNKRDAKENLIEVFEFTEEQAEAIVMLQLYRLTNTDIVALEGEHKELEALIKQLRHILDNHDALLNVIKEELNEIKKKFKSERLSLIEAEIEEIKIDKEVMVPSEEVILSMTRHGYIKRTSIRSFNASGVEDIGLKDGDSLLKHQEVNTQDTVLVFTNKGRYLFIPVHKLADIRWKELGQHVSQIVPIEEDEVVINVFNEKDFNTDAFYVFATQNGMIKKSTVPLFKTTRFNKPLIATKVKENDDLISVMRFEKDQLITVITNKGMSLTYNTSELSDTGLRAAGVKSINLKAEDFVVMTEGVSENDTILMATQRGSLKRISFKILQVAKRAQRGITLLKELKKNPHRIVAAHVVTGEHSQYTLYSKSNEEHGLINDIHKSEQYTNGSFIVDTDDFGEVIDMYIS

[4] = molecular target: DNA topoisomerase II (Homo sapiens) (UniProt P11388+Q02880); assay: Inhibitory activity against human topoisomerase 2; assay type: protein assay

SMILES | MIC (Staphylococcus aureus [1]) [µg/mL] | MIC (Escherichia coli) [µg/mL] | CC50 (HEp-2) [µM] | MIC (Staphylococcus aureus [2]) [µg/mL] | IC50 (DNA gyrase) [µM] | IC50 [3] [µM] | EC2 [4] [µM]
Nc1ccccc1-c1cc2c(cc1F)c(=O)c1c(=O)[nH]sc1n2C1CC1 | 64 (≈ 174 µM) | 0.125 (≈ 0.34 µM) | 46 | 0.03 (≈ 0.0817 µM) |  |  | 
CO/N=C1\CN(c2nc3c(cc2F)c(=O)c(C(=O)O)cn3C2CC2)CC1CN (configuration not stated) [GEMIFLOXACIN] | 2 (≈ 5.14 µM) | 0.015 (≈ 0.0385 µM) | 46 | 0.03 (≈ 0.077 µM) | 0.5 | 0.3 | 
Cc1cc(-c2cc3c(cc2F)c(=O)c2c(=O)[nH]sc2n3C2CC2)cc(C)c1O | 2 (≈ 5.04 µM) | 0.125 (≈ 0.315 µM) |  | 0.001 (≈ 0.00252 µM) |  |  | 
COc1ccccc1-c1cc2c(cc1F)c(=O)c1c(=O)[nH]sc1n2C1CC1 | 32 (≈ 83.7 µM) | 2 (≈ 5.23 µM) | > 84 | 0.125 (≈ 0.327 µM) |  |  | 
O=c1[nH]sc2c1c(=O)c1cc(F)c(-c3ccc(F)cc3)cc1n2C1CC1 | 32 (≈ 86.4 µM) | 0.25 (≈ 0.675 µM) | > 100 | 0.03 (≈ 0.081 µM) |  |  | 
COc1ccc(-c2cc3c(cc2F)c(=O)c2c(=O)[nH]sc2n3C2CC2)cc1 | 2 (≈ 5.23 µM) | 0.125 (≈ 0.327 µM) | 91 | 0.015 (≈ 0.0392 µM) |  |  | 
O=c1[nH]sc2c1c(=O)c1cc(F)c(-c3ccc(CO)cc3)cc1n2C1CC1 | 4 (≈ 10.5 µM) | 0.06 (≈ 0.157 µM) | 25 | 0.004 (≈ 0.0105 µM) | 0.9 | 41 | 
O=c1[nH]sc2c1c(=O)c1cc(F)c(N3CCNCC3)cc1n2C1CC1 | 4 (≈ 11.1 µM) | 0.004 (≈ 0.0111 µM) | 7 | 0.05 (≈ 0.139 µM) | 0.1 | 0.5 | 20
N#CCc1ccc(-c2cc3c(cc2F)c(=O)c2c(=O)[nH]sc2n3C2CC2)cc1 | 0.5 (≈ 1.28 µM) | 0.02 (≈ 0.0511 µM) | 84 | 0.002 (≈ 0.00511 µM) |  |  | 
Nc1cc(-c2cc3c(cc2F)c(=O)c2c(=O)[nH]sc2n3C2CC2)ccc1F | 0.5 (≈ 1.3 µM) | 0.125 (≈ 0.324 µM) | 28 | 0.008 (≈ 0.0208 µM) | 0.3 | 10 | 
N#Cc1ccc(-c2cc3c(cc2F)c(=O)c2c(=O)[nH]sc2n3C2CC2)cc1 | 16 (≈ 42.4 µM) | 1 (≈ 2.65 µM) | > 100 | 0.03 (≈ 0.0795 µM) |  |  | 
CC(=O)c1cccc(-c2cc3c(cc2F)c(=O)c2c(=O)[nH]sc2n3C2CC2)c1 | 2 (≈ 5.07 µM) | 0.125 (≈ 0.317 µM) | > 100 | 0.004 (≈ 0.0101 µM) |  |  | 
CC(=O)Nc1cccc(-c2cc3c(cc2F)c(=O)c2c(=O)[nH]sc2n3C2CC2)c1 | 64 (≈ 156 µM) | 0.125 (≈ 0.305 µM) |  | 0.004 (≈ 0.00977 µM) |  |  | 
O=c1[nH]sc2c1c(=O)c1cc(F)c(-c3cccc(O)c3)cc1n2C1CC1 | 0.25 (≈ 0.679 µM) | 0.06 (≈ 0.163 µM) | > 100 | 0.004 (≈ 0.0109 µM) | 0.2 | 1.6 | 
O=c1[nH]sc2c1c(=O)c1cc(F)c(-c3cccc(F)c3)cc1n2C1CC1 | 1 (≈ 2.7 µM) | 0.125 (≈ 0.337 µM) | 96 | 0.004 (≈ 0.0108 µM) | 1 | 7.2 | > 150
O=c1[nH]sc2c1c(=O)c1cc(F)c(-c3ccc(C4CCCCN4)cc3)cc1n2C1CC1 (configuration not stated) | 4 (≈ 9.18 µM) | 0.25 (≈ 0.574 µM) | 4 | 0.125 (≈ 0.287 µM) | 1 | 2.6 | 
Nc1ccc(-c2cc3c(cc2F)c(=O)c2c(=O)[nH]sc2n3C2CC2)cc1 | 0.5 (≈ 1.36 µM) | 0.06 (≈ 0.163 µM) | 34 | 0.004 (≈ 0.0109 µM) | 0.3 | 12 | 
N#Cc1cccc(-c2cc3c(cc2F)c(=O)c2c(=O)[nH]sc2n3C2CC2)c1 | 0.125 (≈ 0.331 µM) | 0.03 (≈ 0.0795 µM) | > 100 | 0.001 (≈ 0.00265 µM) |  |  | 
N#Cc1ccccc1-c1cc2c(cc1F)c(=O)c1c(=O)[nH]sc1n2C1CC1 | > 64 | 2 (≈ 5.3 µM) | > 85 | 0.125 (≈ 0.331 µM) |  |  | 
